# ChEMBL document CHEMBL1781959, “Synthesis and in vitro antitumor activity of substituted quinazoline and quinoxaline derivatives: search for anticancer agent” (Eur J Med Chem, 2011)
# Assays:
# Assay type in all cases: functional
# [1] = test system: A498; experiment: Anticancer activity against human A498 cells assessed as cell growth promotion at 10^-5 M after 48 hrs by SRB assay relative to control
# [2] = test system: T47D; experiment: Anticancer activity against human T47D cells assessed as cell growth promotion at 10^-5 M after 48 hrs by SRB assay relative to control
# [3] = test system: UO-31; experiment: Anticancer activity against human UO31 cells assessed as cell growth promotion at 10^-5 M after 48 hrs by SRB assay relative to control
# [4] = test system: ACHN; experiment: Anticancer activity against human ACHN cells assessed as cell growth promotion at 10^-5 M after 48 hrs by SRB assay relative to control
# [5] = test system: NCI-H460; experiment: Anticancer activity against human NCI-H460 cells assessed as cell growth promotion at 10^-5 M after 48 hrs by SRB assay relative to control
# [6] = test system: SK-MEL-5; experiment: Anticancer activity against human SK-MEL-5 cells assessed as cell growth promotion at 10^-5 M after 48 hrs by SRB assay relative to control
# [7] = test system: MCF7; experiment: Anticancer activity against human MCF7 cells assessed as cell growth promotion at 10^-5 M after 48 hrs by SRB assay relative to control
# [8] = test system: OVCAR-5; experiment: Anticancer activity against human OVCAR5 cells assessed as cell growth promotion at 10^-5 M after 48 hrs by SRB assay relative to control
# [9] = test system: SK-OV-3; experiment: Anticancer activity against human SKOV3 cells assessed as cell growth promotion at 10^-5 M after 48 hrs by SRB assay relative to control
# [10] = test system: SK-MEL-28; experiment: Anticancer activity against human SK-MEL-28 cells assessed as cell growth promotion at 10^-5 M after 48 hrs by SRB assay relative to control
# [11] = test system: LOX IMVI; experiment: Anticancer activity against human LOXIMVI cells assessed as cell growth promotion at 10^-5 M after 48 hrs by SRB assay relative to control
# [12] = test system: SF-268; experiment: Anticancer activity against human SF268 cells assessed as cell growth promotion at 10^-5 M after 48 hrs by SRB assay relative to control
# [13] = test system: HL-60(TB); experiment: Anticancer activity against human HL-60(TB) cells assessed as cell growth promotion at 10^-5 M after 48 hrs by SRB assay relative to control
# How it was run: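 NCI-60 single-dose screen: compound at 10^-5 M, 48 h at 37 °C, 5% CO2; cells grown in RPMI 1640 with 5% FBS and 2 mM L-glutamine, pre-incubated 24 h before dosing. Adherent cells fixed with cold TCA; endpoint is sulforhodamine B protein staining. Percent growth of treated cells is reported relative to untreated control.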
# [14] = test system: K562; experiment: Anticancer activity against human K562 cells assessed as cell growth promotion at 10^-5 M after 48 hrs by SRB assay relative to control
# [15] = test system: M14; experiment: Anticancer activity against human M14 cells assessed as cell growth promotion at 10^-5 M after 48 hrs by SRB assay relative to control
# [16] = test system: MDA-MB-231; experiment: Anticancer activity against human MDA-MB-231 cells assessed as cell growth promotion at 10^-5 M after 48 hrs by SRB assay relative to control
# [17] = test system: TK-10; experiment: Anticancer activity against human TK10 cells assessed as cell growth promotion at 10^-5 M after 48 hrs by SRB assay relative to control
# [18] = test system: RXF 393; experiment: Anticancer activity against human RXF393 cells assessed as cell growth promotion at 10^-5 M after 48 hrs by SRB assay relative to control
# [19] = test system: CAKI-1; experiment: Anticancer activity against human Caki1 cells assessed as cell growth promotion at 10^-5 M after 48 hrs by SRB assay relative to control
# [20] = test system: SF-539; experiment: Anticancer activity against human SF539 cells assessed as cell growth promotion at 10^-5 M after 48 hrs by SRB assay relative to control
# [21] = test system: CCRF-CEM; experiment: Anticancer activity against human CCRF-CEM cells assessed as cell growth promotion at 10^-5 M after 48 hrs by SRB assay relative to control
# [22] = test system: Malme-3M; experiment: Anticancer activity against human MALME-3M cells assessed as cell growth promotion at 10^-5 M after 48 hrs by SRB assay relative to control
# [23] = test system: HT-29; experiment: Anticancer activity against human HT-29 cells assessed as cell growth promotion at 10^-5 M after 48 hrs by SRB assay relative to control
# [24] = test system: KM12; experiment: Anticancer activity against human KM12 cells assessed as cell growth promotion at 10^-5 M after 48 hrs by SRB assay relative to control
# [25] = test system: HCT-116; experiment: Anticancer activity against human HCT116 cells assessed as cell growth promotion at 10^-5 M after 48 hrs by SRB assay relative to control
# [26] = test system: HCC 2998; experiment: Anticancer activity against human HCC2998 cells assessed as cell growth promotion at 10^-5 M after 48 hrs by SRB assay relative to control
# [27] = test system: DU-145; experiment: Anticancer activity against human DU145 cells assessed as cell growth promotion at 10^-5 M after 48 hrs by SRB assay relative to control
# [28] = test system: SNB-19; experiment: Anticancer activity against human SNB19 cells assessed as cell growth promotion at 10^-5 M after 48 hrs by SRB assay relative to control
# [29] = test system: NCI-H23; experiment: Anticancer activity against human NCI-H23 cells assessed as cell growth promotion at 10^-5 M after 48 hrs by SRB assay relative to control
# [30] = test system: MDA-MB-468; experiment: Anticancer activity against human MDA-MB-468 cells assessed as cell growth promotion at 10^-5 M after 48 hrs by SRB assay relative to control
# [31] = test system: IGROV-1; experiment: Anticancer activity against human IGROV1 cells assessed as cell growth promotion at 10^-5 M after 48 hrs by SRB assay relative to control
# [32] = test system: MDA-MB-435; experiment: Anticancer activity against human MDA-MB-435 cells assessed as cell growth promotion at 10^-5 M after 48 hrs by SRB assay relative to control
# [33] = test system: MOLT-4; experiment: Anticancer activity against human MOLT4 cells assessed as cell growth promotion at 10^-5 M after 48 hrs by SRB assay relative to control
# [34] = test system: SN12C; experiment: Anticancer activity against human SN12C cells assessed as cell growth promotion at 10^-5 M after 48 hrs by SRB assay relative to control
# [35] = test system: OVCAR-3; experiment: Anticancer activity against human OVCAR3 cells assessed as cell growth promotion at 10^-5 M after 48 hrs by SRB assay relative to control
# [36] = test system: SF-295; experiment: Anticancer activity against human SF295 cells assessed as cell growth promotion at 10^-5 M after 48 hrs by SRB assay relative to control
# [37] = test system: EKVX; experiment: Anticancer activity against human EKVX cells assessed as cell growth promotion at 10^-5 M after 48 hrs by SRB assay relative to control
# [38] = Anticancer activity against human Hs 578T cells assessed as cell growth promotion at 10^-5 M after 48 hrs by SRB assay relative to control
SMILES,Activity [2],Activity [3],Activity [4],Activity [5],Activity [6],Activity [7],Activity [8],Activity [9],Activity [10],Activity [11],Activity [12],Activity [13],Activity [14],Activity [15],Activity [16],Activity [17],Activity [18],Activity [19],Activity [20],Activity [21],also measured
O=c1c2ccccc2nc(-c2ccco2)n1O,106.81%,68.92%,98.81%,108.52%,111.56%,103.51%,100.49%,106.84%,109.58%,107.97%,106.3%,95.84%,105.54%,89.53%,93.48%,98.03%,117.15%,102.81%,95.42%,98.16%,Activity [1]: 97.65%; Activity [22]: 122.97%; Activity [23]: 103.19%; Activity [24]: 110.22%; Activity [25]: 105.94%; Activity [26]: 119.5%; Activity [27]: 122.21%; Activity [28]: 101.58%; Activity [29]: 105.41%; Activity [30]: 115.34%; Activity [31]: 103.91%; Activity [32]: 124.51%; Activity [33]: 101.31%; Activity [34]: 98.6%; Activity [35]: 114.53%; Activity [36]: 117.66%; Activity [37]: 109.13%
O=C(O)c1ccc(-n2c(-c3ccco3)nc3ccccc3c2=O)cc1,83%,68.61%,101.24%,95.38%,94.96%,63.47%,98.22%,107.59%,115.08%,98.82%,106.85%,94.52%,98.25%,103.37%,83.73%,94.73%,109.93%,102.24%,104.2%,87.86%,Activity [1]: 106.88%; Activity [22]: 102.96%; Activity [23]: 92%; Activity [24]: 104.99%; Activity [25]: 99.69%; Activity [26]: 120.31%; Activity [27]: 111.42%; Activity [28]: 91.35%; Activity [29]: 98.82%; Activity [30]: 101.43%; Activity [31]: 91.67%; Activity [32]: 112.17%; Activity [33]: 91.05%; Activity [34]: 99.34%; Activity [35]: 105.38%; Activity [36]: 108.58%; Activity [37]: 98.39%
N#Cc1ccc(/C=C/c2ccc(NC(=O)c3ccccc3NC(=O)c3ccco3)cc2)cc1,103%,84.8%,104%,116%,103%,98.4%,105%,111%,113%,109%,104%,84.98%,94.72%,112%,94.46%,126%,114%,83.31%,102%,96.43%,Activity [1]: 94.62%; Activity [22]: 108%; Activity [24]: 107%; Activity [25]: 103%; Activity [26]: 105%; Activity [27]: 104%; Activity [28]: 111%; Activity [29]: 94.62%; Activity [38]: 100%; Activity [30]: 108%; Activity [31]: 110%; Activity [32]: 108%; Activity [33]: 99.1%; Activity [34]: 104%; Activity [35]: 107%; Activity [36]: 114%; Activity [37]: 88.81%
COc1cc(/C=C/c2ccc(NC(=O)c3ccccc3NC(=O)c3ccccc3)cc2)ccc1O,89.85%,68.52%,97.71%,107%,86.16%,96.33%,116%,96.53%,115%,92%,108%,97.49%,96.88%,92.83%,96.74%,97.64%,95.14%,95.9%,110%,79.93%,Activity [22]: 101%; Activity [23]: 121%; Activity [24]: 106%; Activity [25]: 92.7%; Activity [26]: 99.7%; Activity [27]: 108%; Activity [28]: 104%; Activity [29]: 105%; Activity [38]: 100%; Activity [30]: 95.39%; Activity [31]: 96.3%; Activity [32]: 107%; Activity [33]: 86.81%; Activity [34]: 96.62%; Activity [35]: 107%; Activity [36]: 162%; Activity [37]: 100%
O=C(Nc1ccccc1C(=O)Nc1ccc(/C=C/C=C/c2ccccc2)cc1)c1ccccc1,86.44%,49.85%,87.29%,94.36%,77.57%,100%,99.95%,87.56%,107%,84.87%,98.17%,92.43%,62.47%,83.75%,87.48%,114%,98.83%,83.56%,102%,53.89%,Activity [22]: 78.99%; Activity [23]: 111%; Activity [24]: 93.79%; Activity [25]: 84.74%; Activity [26]: 93.69%; Activity [27]: 111%; Activity [28]: 90.58%; Activity [29]: 91.39%; Activity [38]: 80.44%; Activity [30]: 81.99%; Activity [31]: 78.34%; Activity [32]: 90.52%; Activity [33]: 77.32%; Activity [34]: 87.79%; Activity [35]: 88.79%; Activity [36]: 58.93%; Activity [37]: 87.7%
